Measured values as given in ChEMBL document CHEMBL4402598, “Design and Synthesis of Bitopic 2-Phenylcyclopropylmethylamine (PCPMA) Derivatives as Selective Dopamine D3 Receptor Ligands” (J Med Chem, 2020).

What was measured:
[1] = Clearance in ICR mouse at 5 mg/kg, iv by LC-MS/MS analysis; type: ADME, organism-based; settings: in vivo
Procedure, shortened: (§1)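 Male ICR mice (6-8 weeks, ~25 g) dosed with compound dissolved in saline, 5 mg/kg iv or 10 mg/kg po, nine animals per group. Samples stored at -80 °C; drug quantified by LC-MS/MS.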

[2] = Drug level in ICR mouse plasma at 5 mg/kg, iv measured after 0.5 hrs by LC-MS/MS analysis; type: ADME, organism-based
Procedure, shortened: (§2)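 Male ICR mice (6-8 weeks, ~25 g) received compound in saline, 5 mg/kg iv or 10 mg/kg po. Brains collected at 0.5 and 2.0 h, saline-washed, weighed, homogenized in cold 50% methanol (1 g:3 mL). Plasma prepared from orbital blood. Samples held at -80 °C; LC-MS/MS quantitation. Brain/plasma ratio calculated from the two concentrations.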

[3] = Oral bioavailability in ICR mouse at 10 mg/kg by LC-MS/MS analysis; type: ADME, organism-based; settings: in vivo; procedure, shortened: as §1
[4] = Drug level in ICR mouse brain at 10 mg/kg, po measured after 2 hrs by LC-MS/MS analysis; type: ADME, organism-based; procedure, shortened: as §2
[5] = biological target: T1, 5-hydroxytryptamine receptor 2C (Homo sapiens, UniProt P28335); test: Antagonist activity at human 5HT2C receptor stably expressed in HEK293 cells co-expressing Gq assessed as inhibition of 5-HT-induced calcium mobilization preincubated for 15 mins followed by 5-HT addition and measured at 1 sec interval for 60 secs by Fluo-4 calcium dye based FLIPR assay; type: functional, cell-based
T1 sequence (P28335 whole entry): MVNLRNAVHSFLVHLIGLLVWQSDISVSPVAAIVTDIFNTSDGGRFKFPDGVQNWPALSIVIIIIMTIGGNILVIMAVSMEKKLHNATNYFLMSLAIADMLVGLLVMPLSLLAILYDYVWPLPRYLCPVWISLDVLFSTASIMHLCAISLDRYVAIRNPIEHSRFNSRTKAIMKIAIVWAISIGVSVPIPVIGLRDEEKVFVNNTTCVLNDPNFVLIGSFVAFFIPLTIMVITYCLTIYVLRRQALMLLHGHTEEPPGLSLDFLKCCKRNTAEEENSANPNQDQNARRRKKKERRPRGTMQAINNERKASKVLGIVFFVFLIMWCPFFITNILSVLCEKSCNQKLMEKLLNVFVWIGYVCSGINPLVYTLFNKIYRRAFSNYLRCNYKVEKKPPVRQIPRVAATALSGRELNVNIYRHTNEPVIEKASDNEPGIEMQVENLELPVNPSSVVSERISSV
Procedure, shortened: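 5-HT2C stably transfected HEK293 cells, loaded with Fluo-4 Direct (HBSS, 20 mM HEPES pH 7.4, 2.5 mM probenecid; 50 min 37 °C, 10 min room temperature). Test compound added, then 5-HT (final 1 nM) 15 min later.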

[6] = Drug level in ICR mouse plasma at 10 mg/kg, po measured after 2 hrs by LC-MS/MS analysis; type: ADME, organism-based; procedure, shortened: as §2
[7] = Ratio of drug level in ICR mouse brain to plasma at 10 mg/kg, po measured after 0.5 hrs by LC-MS/MS analysis; type: ADME, organism-based; settings: read-out: BPR; procedure, shortened: as §2
[8] = Volume of distribution at steady state in ICR mouse at 5 mg/kg, iv by LC-MS/MS analysis; type: ADME, organism-based; settings: in vivo, read-out: Vdss; procedure, shortened: as §1
D(4) dopamine receptor = biological target: T2, D(4) dopamine receptor (Homo sapiens, UniProt P21917); test: Displacement of [3H]-N-methylspiperone from recombinant human D4 receptor stably expressed in HEK cell membranes measured after 90 mins by microbeta scintillation counting method
T2 sequence (P21917 whole entry): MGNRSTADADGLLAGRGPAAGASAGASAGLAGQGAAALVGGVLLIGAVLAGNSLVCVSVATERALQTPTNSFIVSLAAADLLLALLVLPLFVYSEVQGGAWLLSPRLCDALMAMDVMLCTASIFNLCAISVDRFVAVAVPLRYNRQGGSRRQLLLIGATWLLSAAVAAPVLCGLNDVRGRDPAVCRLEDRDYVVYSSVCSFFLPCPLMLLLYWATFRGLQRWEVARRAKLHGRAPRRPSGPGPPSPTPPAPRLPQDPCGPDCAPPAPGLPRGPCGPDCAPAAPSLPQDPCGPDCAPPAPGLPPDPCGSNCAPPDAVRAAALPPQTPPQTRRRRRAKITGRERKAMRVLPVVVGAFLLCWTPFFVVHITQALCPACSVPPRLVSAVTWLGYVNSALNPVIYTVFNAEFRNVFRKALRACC

[9] = Tmax in ICR mouse at 10 mg/kg, po by LC-MS/MS analysis; type: ADME, organism-based; settings: in vivo; procedure, shortened: as §1
[10] = Drug level in ICR mouse plasma at 5 mg/kg, iv measured after 2 hrs by LC-MS/MS analysis; type: ADME, organism-based; procedure, shortened: as §2
[11] = Ratio of drug level in ICR mouse brain to plasma at 10 mg/kg, po measured after 2 hrs by LC-MS/MS analysis; type: ADME, organism-based; settings: read-out: BPR; procedure, shortened: as §2
[12] = MRT in ICR mouse at 10 mg/kg, po by LC-MS/MS analysis; type: ADME, organism-based; settings: in vivo; procedure, shortened: as §1
D(1A) dopamine receptor = D(1A) dopamine receptor (Homo sapiens, UniProt P21728); test: Displacement of [3H]-SCH23390 from recombinant human D1 receptor transiently expressed in HEKT cell membranes measured after 90 mins by microbeta scintillation counting method
[13] = AUC (0 to t) in ICR mouse at 10 mg/kg, po by LC-MS/MS analysis; type: ADME, organism-based; settings: in vivo; procedure, shortened: as §1
[14] = Ratio of drug level in ICR mouse brain to plasma at 5 mg/kg, iv measured after 2 hrs by LC-MS/MS analysis; type: ADME, organism-based; settings: read-out: BPR; procedure, shortened: as §2
[15] = MRT in ICR mouse at 5 mg/kg, iv by LC-MS/MS analysis; type: ADME, organism-based; settings: in vivo; procedure, shortened: as §1
[16] = Half life in ICR mouse at 5 mg/kg, iv by LC-MS/MS analysis; type: ADME, organism-based; settings: in vivo; procedure, shortened: as §1
[17] = Ratio of drug level in ICR mouse brain to plasma at 5 mg/kg, iv measured after 0.5 hrs by LC-MS/MS analysis; type: ADME, organism-based; settings: read-out: BPR; procedure, shortened: as §2
[18] = AUC (0 to t) in ICR mouse at 5 mg/kg, iv by LC-MS/MS analysis; type: ADME, organism-based; settings: in vivo; procedure, shortened: as §1
[19] = biological target: T1, 5-hydroxytryptamine receptor 2C; test: Displacement of [3H]-Mesulergine from recombinant human 5HT2C receptor expressed in HEKT cell membranes measured after 90 mins by microbeta scintillation counting method
[20] = Drug level in ICR mouse brain at 5 mg/kg, iv measured after 2 hrs by LC-MS/MS analysis; type: ADME, organism-based; procedure, shortened: as §2
[21] = biological target: 5-hydroxytryptamine receptor 2A (Homo sapiens, UniProt P28223); test: Agonist activity at 5HT2A receptor (unknown origin) expressed in HEK293 cells co-expressing Gq assessed as induction of calcium mobilization measured at 1 sec interval for 60 secs by Fluo-4 calcium dye based FLIPR assay; type: cell-based; settings: hek293, 1 min
D(1B) dopamine receptor = D(1B) dopamine receptor (Homo sapiens, UniProt P21918); test: Displacement of [3H]-SCH23390 from recombinant human D5 receptor transiently expressed in HEKT cell membranes measured after 90 mins by microbeta scintillation counting method
[22] = Drug level in ICR mouse brain at 5 mg/kg, iv measured after 0.5 hrs by LC-MS/MS analysis; type: ADME, organism-based; procedure, shortened: as §2
[23] = Drug level in ICR mouse plasma at 10 mg/kg, po measured after 0.5 hrs by LC-MS/MS analysis; type: ADME, organism-based; procedure, shortened: as §2
[24] = Half life in ICR mouse at 10 mg/kg, po by LC-MS/MS analysis; type: ADME, organism-based; settings: in vivo; procedure, shortened: as §1
[25] = Drug level in ICR mouse brain at 10 mg/kg, po measured after 0.5 hrs by LC-MS/MS analysis; type: ADME, organism-based; procedure, shortened: as §2
[26] = Cmax in ICR mouse at 10 mg/kg, po by LC-MS/MS analysis; type: ADME, organism-based; set-up: dose 10 mg/kg, route oral; settings: in vivo; procedure, shortened: as §1
[27] = biological target: 5-hydroxytryptamine receptor 2B (Homo sapiens, UniProt P41595); test: Agonist activity at 5HT2B receptor (unknown origin) expressed in HEK293 cells co-expressing Gq assessed as induction of calcium mobilization measured at 1 sec interval for 60 secs by Fluo-4 calcium dye based FLIPR assay; type: cell-based; settings: hek293, 1 min
D(2) dopamine receptor = D(2) dopamine receptor (Homo sapiens, UniProt P14416); test: Displacement of [3H]-N-methylspiperone from recombinant human D2 receptor stably expressed in fibroblast cell membranes measured after 90 mins by microbeta scintillation counting method
D(3) dopamine receptor = D(3) dopamine receptor (Homo sapiens, UniProt P35462); test: Displacement of [3H]-N-methylspiperone from recombinant human D3 receptor (unknown origin) measured after 90 mins by microbeta scintillation counting method
Sequence of D(3) dopamine receptor (P35462 whole entry): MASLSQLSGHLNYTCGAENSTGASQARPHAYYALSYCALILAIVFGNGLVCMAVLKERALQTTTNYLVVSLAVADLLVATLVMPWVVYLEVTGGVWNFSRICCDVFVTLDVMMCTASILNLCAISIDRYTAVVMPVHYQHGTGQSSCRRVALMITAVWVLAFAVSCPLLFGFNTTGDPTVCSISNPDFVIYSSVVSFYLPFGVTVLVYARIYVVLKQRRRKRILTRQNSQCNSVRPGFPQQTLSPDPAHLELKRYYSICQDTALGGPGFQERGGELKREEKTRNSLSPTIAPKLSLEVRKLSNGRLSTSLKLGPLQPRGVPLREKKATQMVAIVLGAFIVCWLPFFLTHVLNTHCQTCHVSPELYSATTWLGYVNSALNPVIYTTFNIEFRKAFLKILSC

Sequence of 5-hydroxytryptamine receptor 2A (P28223 whole entry): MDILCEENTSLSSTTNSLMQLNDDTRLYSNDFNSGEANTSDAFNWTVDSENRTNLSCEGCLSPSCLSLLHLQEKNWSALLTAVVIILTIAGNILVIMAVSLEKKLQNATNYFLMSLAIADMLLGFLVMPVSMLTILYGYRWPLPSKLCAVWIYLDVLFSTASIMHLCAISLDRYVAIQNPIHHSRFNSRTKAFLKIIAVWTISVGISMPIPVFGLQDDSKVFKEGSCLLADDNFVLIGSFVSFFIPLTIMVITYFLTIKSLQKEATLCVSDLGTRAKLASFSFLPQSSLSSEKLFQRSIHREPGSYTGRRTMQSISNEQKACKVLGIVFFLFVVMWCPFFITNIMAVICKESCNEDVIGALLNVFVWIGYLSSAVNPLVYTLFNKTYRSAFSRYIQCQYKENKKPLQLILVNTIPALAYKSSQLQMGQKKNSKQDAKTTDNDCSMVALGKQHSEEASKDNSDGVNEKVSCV
Sequence of D(2) dopamine receptor (P14416 whole entry): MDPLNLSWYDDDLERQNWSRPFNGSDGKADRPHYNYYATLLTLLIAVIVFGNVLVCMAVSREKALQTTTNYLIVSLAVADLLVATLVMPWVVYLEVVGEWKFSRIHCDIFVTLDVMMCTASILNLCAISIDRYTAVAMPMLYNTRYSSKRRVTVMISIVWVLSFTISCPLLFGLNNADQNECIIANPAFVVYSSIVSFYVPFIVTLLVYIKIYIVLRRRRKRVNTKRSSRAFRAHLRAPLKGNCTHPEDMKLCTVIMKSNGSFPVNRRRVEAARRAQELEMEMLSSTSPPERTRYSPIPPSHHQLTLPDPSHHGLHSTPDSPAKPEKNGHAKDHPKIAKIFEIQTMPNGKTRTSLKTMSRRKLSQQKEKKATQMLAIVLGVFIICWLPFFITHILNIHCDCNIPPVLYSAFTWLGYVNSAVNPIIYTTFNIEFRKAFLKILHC
Sequence of D(1A) dopamine receptor (P21728 whole entry): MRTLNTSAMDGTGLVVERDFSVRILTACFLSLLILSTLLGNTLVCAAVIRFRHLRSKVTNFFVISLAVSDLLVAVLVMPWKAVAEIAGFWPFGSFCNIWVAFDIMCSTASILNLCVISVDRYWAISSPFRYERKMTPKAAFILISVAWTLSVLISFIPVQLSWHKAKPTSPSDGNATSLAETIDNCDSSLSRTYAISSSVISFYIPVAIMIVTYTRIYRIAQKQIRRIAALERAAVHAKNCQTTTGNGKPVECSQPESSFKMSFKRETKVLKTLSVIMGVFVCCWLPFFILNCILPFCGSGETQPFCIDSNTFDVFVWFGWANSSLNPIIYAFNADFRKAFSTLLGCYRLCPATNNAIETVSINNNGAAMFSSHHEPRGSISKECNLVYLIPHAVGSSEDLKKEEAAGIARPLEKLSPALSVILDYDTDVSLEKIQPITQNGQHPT
Sequence of D(1B) dopamine receptor (P21918 whole entry): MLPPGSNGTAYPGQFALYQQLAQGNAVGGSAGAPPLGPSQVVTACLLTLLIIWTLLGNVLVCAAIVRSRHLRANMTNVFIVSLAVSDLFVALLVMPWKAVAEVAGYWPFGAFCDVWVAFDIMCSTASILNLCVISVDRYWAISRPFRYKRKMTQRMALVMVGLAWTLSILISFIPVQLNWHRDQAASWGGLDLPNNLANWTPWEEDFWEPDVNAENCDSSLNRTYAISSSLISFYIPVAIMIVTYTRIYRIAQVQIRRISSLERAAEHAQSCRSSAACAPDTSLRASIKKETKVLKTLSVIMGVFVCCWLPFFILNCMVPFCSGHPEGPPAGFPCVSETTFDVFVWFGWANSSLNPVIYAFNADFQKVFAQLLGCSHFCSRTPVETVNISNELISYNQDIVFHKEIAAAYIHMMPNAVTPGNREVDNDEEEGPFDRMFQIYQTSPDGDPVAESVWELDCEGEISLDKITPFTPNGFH
Sequence of 5-hydroxytryptamine receptor 2B (P41595 whole entry): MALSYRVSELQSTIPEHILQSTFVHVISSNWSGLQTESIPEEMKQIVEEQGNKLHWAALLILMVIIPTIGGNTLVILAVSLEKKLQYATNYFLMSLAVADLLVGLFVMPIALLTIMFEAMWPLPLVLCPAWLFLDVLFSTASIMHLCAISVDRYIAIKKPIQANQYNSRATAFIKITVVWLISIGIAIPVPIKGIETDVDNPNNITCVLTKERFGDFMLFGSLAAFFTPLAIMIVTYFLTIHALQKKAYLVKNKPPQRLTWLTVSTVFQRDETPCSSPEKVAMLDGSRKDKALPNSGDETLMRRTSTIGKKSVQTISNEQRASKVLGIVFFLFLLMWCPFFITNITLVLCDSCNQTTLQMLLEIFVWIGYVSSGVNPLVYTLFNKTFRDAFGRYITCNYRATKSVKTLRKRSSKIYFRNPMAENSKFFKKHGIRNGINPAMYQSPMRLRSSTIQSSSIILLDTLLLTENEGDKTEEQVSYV

clearance [1]	concentration at 0.5 h [2]	bioavailability [3]	concentration at 2 h [4]	IC50 [5]	concentration at 2 h [6]	Kp at 0.5 h [7]	Vd [8]	Ki (D(4) dopamine receptor)	Tmax [9]	concentration at 2 h [10]	Kp at 2 h [11]	MRT [12]	Ki (D(1A) dopamine receptor)	AUC(0-t) [13]	Ki [19]	Activity [21]	Ki (D(1B) dopamine receptor)	Activity [27]	Ki (D(2) dopamine receptor)	also measured	Structure (SMILES)
84.8 mL/min/kg	511 ng/mL	13%	9.1 ng/mL	10100 nM	44.1 ng/mL	0.23	4.11 L/kg	676 nM	0.5 h	118 ng/mL	0.207	2.77 h	1350 nM	254 ng·h/mL	417 nM	Active	> 5000 nM	Not Active		Kp at 2 h [14]: 1.93; MRT [15]: 0.808 h; half-life [16]: 0.576 h; Kp at 0.5 h [17]: 1.92; AUC(0-t) [18]: 976 ng·h/mL; concentration at 2 h [20]: 227 ng/mL; concentration at 0.5 h [22]: 980 ng/mL; concentration at 0.5 h [23]: 118 ng/mL; half-life [24]: 2.12 h; concentration at 0.5 h [25]: 26.7 ng/mL; Cmax [26]: 118 ng/mL	CCCN(CCCCNC(=O)c1ccc(-c2ccccn2)cc1)C[C@@H]1C[C@H]1c1cccc(Cl)c1Cl.Cl
134 mL/min/kg	270 ng/mL	6.6%	23.2 ng/mL	16100 nM	16.4 ng/mL	0.82	20.8 L/kg	813 nM	0.25 h	82.6 ng/mL	1.61	2.59 h	1290 nM	81.1 ng·h/mL	427 nM	Active	> 5000 nM	Not Active	676 nM	Kp at 2 h [14]: 11.1; MRT [15]: 2.58 h; half-life [16]: 1.51 h; Kp at 0.5 h [17]: 12.7; AUC(0-t) [18]: 616 ng·h/mL; concentration at 2 h [20]: 913 ng/mL; concentration at 0.5 h [22]: 3420 ng/mL; concentration at 0.5 h [23]: 28.4 ng/mL; half-life [24]: 2.08 h; concentration at 0.5 h [25]: 23.2 ng/mL; Cmax [26]: 37.3 ng/mL	CCCN(CCCCNC(=O)c1ccc2ccccc2c1)C[C@@H]1C[C@H]1c1cccc(Cl)c1Cl.Cl
				860 nM				851 nM					1070 nM		50.1 nM	Active	> 5000 nM	Not Active	1230 nM		CCCN(CCCCNC(=O)c1ccc(-c2ccccn2)cc1)C[C@H]1C[C@@H]1c1cc(F)ccc1OC.Cl
117 mL/min/kg	215 ng/mL	34.1%	160 ng/mL	> 30000 nM	67.7 ng/mL	1.45	23.8 L/kg	1050 nM	1 h	94.8 ng/mL	2.36	6 h	1380 nM	428 ng·h/mL	513 nM	Active	> 5000 nM	Not Active	537 nM	Kp at 2 h [14]: 5.72; MRT [15]: 3.4 h; half-life [16]: 3.12 h; Kp at 0.5 h [17]: 3.88; AUC(0-t) [18]: 629 ng·h/mL; concentration at 2 h [20]: 543 ng/mL; concentration at 0.5 h [22]: 833 ng/mL; concentration at 0.5 h [23]: 35.5 ng/mL; half-life [24]: 4.11 h; concentration at 0.5 h [25]: 51.3 ng/mL; Cmax [26]: 63.9 ng/mL	CCCN(CCCCNC(=O)c1cc2ccccc2[nH]1)C[C@@H]1C[C@H]1c1cccc(Cl)c1Cl.Cl
								130 nM					1920 nM		535 nM		> 5000 nM		233 nM	Ki (D(3) dopamine receptor): 36.7 nM	CCCN(CCCSc1nnc(-c2ccccc2)n1C)CC1CC1c1cc(Cl)ccc1OC (stereo unspecified)
